From ChEMBL document CHEMBL1132221, “Isoxazolo-[3,4-d]-pyridazin-7-(6H)-one as a potential substrate for new aldose reductase inhibitors” (J Med Chem, 1999)

biological target: T1, Aldo-keto reductase family 1 member B1 (Bos taurus, UniProt P16116); experiment: In vitro inhibitory activity against Aldose reductase 2 obtained from calf lenses

**Q.** For `O=C(O)Cn1nc(-c2ccccc2)cc(NCCc2ccccn2)c1=O`, which IC50 is on record?
**A.** 157 µM

**Q.** `O=C(O)Cn1nc(-c2ccccc2)cc(NCCc2ccccc2)c1=O` was tested. Which IC50 did it give?
**A.** 68.5 µM

**Q.** With `Cc1nn(CC(=O)O)c(=O)c2noc(C)c12` as the compound, how does the IC50 read?
**A.** 42 µM

**Q.** With `Cc1onc2c(=O)n(CC(=O)O)nc(-c3ccc([N+](=O)[O-])cc3)c12` as the compound, how does the IC50 read?
**A.** 4.76 µM

**Q.** How did the IC50 turn out when `Cc1onc2c(=O)n(CCCC(=O)O)nc(-c3ccc(Cl)cc3)c12` was run?
**A.** 10.4 µM

**Q.** `Cc1onc2c(=O)n(CC(=O)O)nc(-c3ccc(Cl)cc3)c12` was tested. Which IC50 did it give?
**A.** 3.72 µM

**Q.** For `O=C(O)Cn1nc(-c2ccccc2)cc(NCc2ccccc2)c1=O`, which IC50 is on record?
**A.** 48.8 µM

**Q.** For `CC(=O)c1c(-c2ccccc2)nn(CCCC(=O)O)c(=O)c1N`, which IC50 is on record?
**A.** 37 µM

**Q.** With `CCCC(C(=O)O)n1nc(-c2ccccc2)c2c(C)onc2c1=O` (configuration not stated) as the compound, how does the IC50 read?
**A.** 114 µM

**Q.** How did the IC50 turn out when `Cc1onc2c(=O)n(CCCC(=O)O)nc(-c3ccccc3)c12` was run?
**A.** 20.2 µM

**Q.** Which IC50 does the source give for `Cc1onc2c(=O)n(CCC(=O)O)nc(-c3ccccc3)c12` here?
**A.** 65.2 µM

**Q.** `Cc1onc2c(=O)n(C(C)C(=O)O)nc(-c3ccccc3)c12` (configuration not stated) was tested. Which IC50 did it give?
**A.** 76.8 µM

**Q.** `CC(=O)c1c(-c2ccccc2)nn(CC(=O)O)c(=O)c1NCCc1ccccc1` was tested. Which IC50 did it give?
**A.** 93.9 µM

**Q.** How did the IC50 turn out when `Cc1onc2c(=O)n(CC(=O)O)nc(-c3ccccc3)c12` was run?
**A.** 12.7 µM

**Q.** For `CC(=O)c1c(-c2ccccc2)nn(CC(=O)O)c(=O)c1NCc1ccccc1`, which IC50 is on record?
**A.** 27.6 µM

**Q.** How did the IC50 turn out when `CCC(C(=O)O)n1nc(-c2ccccc2)c2c(C)onc2c1=O` (configuration not stated) was run?
**A.** 75 µM

**Q.** For `Cc1onc2c(=O)n(CCC(=O)O)nc(-c3ccc(Cl)cc3)c12`, which IC50 is on record?
**A.** 34.8 µM

**Q.** Which IC50 does the source give for `CC(=O)c1c(-c2ccccc2)nn(CC(=O)O)c(=O)c1Nc1ccc(Br)cc1` here?
**A.** 133 µM

**Q.** How did the IC50 turn out when `CC(=O)c1c(-c2ccccc2)nn(CC(=O)O)c(=O)c1NCc1ccc(Cl)cc1` was run?
**A.** 36.5 µM

**Q.** How did the IC50 turn out when `Cc1c(-c2nc3cc(C(F)(F)F)ccc3s2)nc2c(O)n(CC(=O)O)nc(-c3ccccc3)c1-2` was run?
**A.** 97.9 µM

**Q.** With `C[c-]1[o+]nc2c(=O)n(CC(=O)O)nc(-c3cccc([N+](=O)[O-])c3)c21` as the compound, how does the IC50 read?
**A.** 4.46 µM

**Q.** How did the IC50 turn out when `Cc1nn(CCCC(=O)O)c(=O)c2noc(C)c12` was run?
**A.** 65.1 µM

**Q.** With `Cc1onc2c(=O)n(CCCCC(=O)O)nc(-c3ccccc3)c12` as the compound, how does the IC50 read?
**A.** 28.4 µM

**Q.** Which IC50 does the source give for `Cc1onc2c(=O)n(CC(=O)O)nc(-c3ccccc3[N+](=O)[O-])c12` here?
**A.** 6.06 µM

biological target: Aldo-keto reductase family 1 member B1 (Bos taurus) (UniProt P16116); experiment: In vitro inhibitory activity against Aldose reductase 2 obtained from calf lenses at a concentration of 16 uM
Summary of the method: (§1)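 Calf lens ALR2 purified by DE52, Orange Matrex affinity and Sephadex G75 chromatography. Inhibitor in DMSO (1% final) added to a 37 °C reaction with 4.7 mM D,L-glyceraldehyde and 0.11 mM NADPH in 0.25 M sodium phosphate pH 6.8 containing 0.38 M ammonium sulfate. Activity followed as absorbance change at 340 nm, corrected with a blank lacking substrate.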

**Q.** With `CC(=O)c1c(-c2ccccc2)nn(CC(=O)O)c(=O)c1Nc1ccccc1` as the compound, how does the inhibition read?
**A.** 12%

biological target: T1, Aldo-keto reductase family 1 member B1; experiment: In vitro inhibitory activity against aldose reductase (ALR2) obtained from calf lenses
Summary of the method: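 ALR2 purified from calf lens: homogenate in pH 7 phosphate buffer with 5 mM DTT, then DE52 ion exchange, Orange Matrex affinity and Sephadex G75. Assay at 37 °C, 4.7 mM D,L-glyceraldehyde, 0.11 mM NADPH, 0.25 M sodium phosphate pH 6.8 with 0.38 M ammonium sulfate, 1% DMSO. NADPH oxidation read at 340 nm against a substrate-free blank.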

**Q.** Which IC50 does the source give for `CC(=O)c1c(-c2ccccc2)nn(CC(=O)O)c(=O)c1N` here?
**A.** 154 µM

**Q.** For `Cc1onc2c(=O)n(C/C=C/C(=O)O)nc(-c3ccccc3)c12`, which IC50 is on record?
**A.** 107 µM

**Q.** Which IC50 does the source give for `CC(=O)c1c(C)nn(CC(=O)O)c(=O)c1N` here?
**A.** 210 µM

biological target: Aldo-keto reductase family 1 member B1 (Bos taurus) (UniProt P16116); experiment: In vitro inhibitory activity against Aldose reductase 2 obtained from calf lenses at a concentration of 142 uM; summary of the method: as §1

**Q.** `CC(=O)c1c(-c2ccccc2)nn(CCC(=O)O)c(=O)c1N` was tested. Which inhibition did it give?
**A.** 27%

biological target: Aldo-keto reductase family 1 member B1 (Bos taurus) (UniProt P16116); experiment: In vitro inhibitory activity against Aldose reductase 2 obtained from calf lenses at a concentration of 94 uM; summary of the method: as §1

**Q.** With `CC(=O)c1c(-c2ccccc2)nn(CC(=O)O)c(=O)c1Nc1ccc(Cl)cc1` as the compound, how does the inhibition read?
**A.** 27%

biological target: Aldo-keto reductase family 1 member B1 (Bos taurus) (UniProt P16116); experiment: In vitro inhibitory activity against Aldose reductase 2 obtained from calf lenses at a concentration of 190 uM; summary of the method: as §1

**Q.** `Cc1nn(CCC(=O)O)c(=O)c2noc(C)c12` was tested. Which inhibition did it give?
**A.** 28%

biological target: Aldo-keto reductase family 1 member B1 (Bos taurus) (UniProt P16116); experiment: In vitro inhibitory activity against Aldose reductase 2 obtained from calf lenses at a concentration of 82 uM; summary of the method: as §1

**Q.** With `Nc1cc(-c2ccccc2)nn(CC(=O)O)c1=O` as the compound, how does the inhibition read?
**A.** 36%
